# Measured values from ChEMBL document CHEMBL5030540 (J Med Chem, 2021).
# Experiments:
# [1] = molecular target: T1, Mu-type opioid receptor (Homo sapiens, UniProt P35372); assay: Agonist activity at human MOR expressed in HEK-293T cells assessed as inhibition of forskolin-stimulated cAMP accumulation incubated for 30 mins by Glo-sensor cAMP assay relative to DAMGO; type: functional, cell-based; settings: HEK293T
# In short: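 HEK293T cells transiently co-transfected with human MOR and a luciferase-based cAMP biosensor. Gαi-mediated cAMP inhibition read by luminescence. […] EC50 given as pEC50 ± SEM, triplicate runs.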
# [2] = molecular target: T1, Mu-type opioid receptor; assay: Agonist activity at human MOR expressed in HEK293T cells assessed as inhibition of forskolin-stimulated cAMP accumulation incubated for 30 mins by Glo-sensor cAMP assay; type: functional, cell-based
# In short: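 HEK293T cells transiently co-transfected with human MOR and a luciferase-based cAMP biosensor. Gαi-mediated cAMP inhibition read by luminescence. EC50 given as pEC50 ± SEM, triplicate runs.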
# [3] = molecular target: T1, Mu-type opioid receptor; assay: Agonist activity at human MOR receptor expressed in HTLA cells co-expressing TEV-fused-beta-arrestin2 assessed as induction of beta-arrestin2 recruitment by Tango assay; type: functional, cell-based
# In short: (§1)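 HTLA cells expressing TEV-fused β-arrestin2 transiently transfected with a human MOR Tango construct. β-arrestin2 recruitment measured. […] Mean pEC50 ± SEM and Emax% ± SEM from triplicate runs.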
# [4] = molecular target: T1, Mu-type opioid receptor; assay: Agonist activity at human MOR receptor expressed in HTLA cells co-expressing TEV-fused-beta-arrestin2 assessed as induction of beta-arrestin2 recruitment by Tango assay relative to DAMGO; type: functional, cell-based; settings: HTLA230; in short: as §1
# [5] = Toxicity in C57BL/6 mouse model assessed as conditioned place preference at 10 mg/kg, IP; type: organism-based; settings: in vivo
# In short: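 Counterbalanced two-compartment place conditioning in C57BL/6J mice. […] Time on drug-paired side over a 20 min test compared with preconditioning by Welch-corrected t test.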
# [6] = Toxicity in C57BL/6 mouse model assessed as charcoal distance travel at 15 mg/kg, sc measured after 3 hrs by gastrointestinal transit assay (reference value: 29.5 +/- 1 cm); type: organism-based; settings: in vivo
# T1 sequence (P35372 whole entry): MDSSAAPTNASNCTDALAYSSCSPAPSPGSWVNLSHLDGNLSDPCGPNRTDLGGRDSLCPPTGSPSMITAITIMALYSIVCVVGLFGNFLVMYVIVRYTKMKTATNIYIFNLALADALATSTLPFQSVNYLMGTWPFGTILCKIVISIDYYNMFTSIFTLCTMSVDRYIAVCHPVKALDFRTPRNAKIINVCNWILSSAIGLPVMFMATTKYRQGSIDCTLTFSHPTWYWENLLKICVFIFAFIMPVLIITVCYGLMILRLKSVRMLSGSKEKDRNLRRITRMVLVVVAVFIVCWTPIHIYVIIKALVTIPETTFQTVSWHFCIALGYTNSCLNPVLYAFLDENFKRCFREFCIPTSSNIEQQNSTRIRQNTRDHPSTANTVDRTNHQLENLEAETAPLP
Structure (SMILES),Emax ([1]; filed as agonist),EC50 [2],EC50 [3],Emax [4],Activity [5],Activity [6],Emax [1]
CC[C@@H]1CN2CC[C@@]3(O)C(=Nc4ccc(-c5ccoc5)c(OC)c43)[C@@H]2C[C@@H]1/C(=C\OC)C(=O)OC,100%,535 nM,8040 nM,31.3%,–,–,–
CN1CC[C@]23c4c5ccc(O)c4O[C@H]2[C@@H](O)C=C[C@H]3[C@H]1C5 [MORPHINE],–,–,–,–,Toxic,5.07 cm,–
CC[C@@H]1CN2CC[C@@]3(O)C(=Nc4ccc(C)c(OC)c43)[C@@H]2C[C@@H]1/C(=C\OC)C(=O)OC,9.58%,30.3 nM,–,< 20%,–,–,–
CC[C@@H]1CN2CCc3c([nH]c4c(C)ccc(OC)c34)[C@@H]2C[C@@H]1/C(=C\OC)C(=O)OC,83.9%,71.4 nM,–,< 20%,–,–,–
CC[C@@H]1CN2CCc3c([nH]c4ccc(C)c(OC)c34)[C@@H]2C[C@@H]1/C(=C\OC)C(=O)OC,96.5%,370 nM,–,< 20%,–,–,–
CC[C@@H]1CN2CC[C@@]3(O)C(=Nc4c(-c5ccccc5)ccc(OC)c43)[C@@H]2C[C@@H]1/C(=C\OC)C(=O)OC,–,17500 nM,–,< 20%,–,–,< 20%
CC[C@@H]1CN2CCc3c([nH]c4cccc(-c5ccoc5)c34)[C@@H]2C[C@@H]1/C(=C\OC)C(=O)OC,70.2%,93.7 nM,–,< 20%,–,–,–
CC[C@@H]1CN2CCc3c([nH]c4cccc(OC)c34)[C@@H]2C[C@@H]1/C(=C\OC)C(=O)OC,84.7%,–,–,< 20%,–,–,–
CC[C@@H]1CN2CCc3c([nH]c4cccc(C)c34)[C@@H]2C[C@@H]1/C(=C\OC)C(=O)OC,97.1%,82.9 nM,–,< 20%,–,–,–
CC[C@@H]1CN2CC[C@@]3(O)C(=Nc4c(-c5ccoc5)ccc(OC)c43)[C@@H]2C[C@@H]1/C(=C\OC)C(=O)OC,61.8%,1560 nM,–,< 20%,–,–,–
CC[C@@H]1CN2CCc3c([nH]c4c(-c5ccoc5)ccc(OC)c34)[C@@H]2C[C@@H]1/C(=C\OC)C(=O)OC,78.2%,186 nM,–,< 20%,–,–,–
